The RNAGym collection of RNA variant scans (doi:10.1002/anie.201605470)

B1: Osa-1-4 twister ribozyme (parent)
chain: CCGCCUAACACUGCCAAUGCCGGUCCCAAGCCCGGAUAAAAGUGGAGGGGGCGG

Variants of: B1
Assay: self-cleavage, relative activity (ratio to wild type); higher = more cleavage; co-transcriptional
How it was run: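 Values are relative activity: the fraction cleaved, normalised to wild type. A doped DNA template for a 54-nucleotide twister ribozyme from Oryza sativa had 97 % wild-type base and 1 % of each other base at the 48 positions downstream of the cleavage site. The RNA was transcribed in vitro for 2 h at 37 °C so that it could cleave itself co-transcriptionally, then sequenced deeply, with cleavage status scored from the presence or absence of upstream sequence in reads.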

| Variant | self-cleavage |
| --- | --- |
| U12C U24G | 0.03 |
| U12C U37A | 0.51 |
| U12C U37C | 0.44 |
| U12C U37G | 0.66 |
| U12C U43A | 0.11 |
| U12C U43C | 0.08 |
| U12C U43G | 0.09 |
| U12G | 0.55 |
| U12G U18A | 0.39 |
| U12G U18C | 0.28 |
| U12G U18G | 0.59 |
| U12G U24A | 0.05 |
| U12G U24C | 0.04 |
| U12G U24G | 0.04 |
| U12G U37A | 0.6 |
| U12G U37C | 0.55 |
| U12G U37G | 0.52 |
| U12G U43A | 0.08 |
| U12G U43C | 0.08 |
| U12G U43G | 0.1 |
| G13A | 0.17 |
| G13A G19A | 0.08 |
| G13A G19C | 0.03 |
| G13A G19U | 0.04 |

| Variant | self-cleavage |
| --- | --- |
| G13A G22A | 0.07 |
| G13A G22C | 0.03 |
| G13A G22U | 0.04 |
| G13A G23A | 0.04 |
| G13A G23C | 0.02 |
| G13A G23U | 0.02 |
| G13A G30A | 0.03 |
| G13A G30C | 0.02 |
| G13A G30U | 0.02 |
| G13A G34A | 0.09 |
| G13A G34C | 0.05 |
| G13A G34U | 0.05 |
| G13A G35A | 0.12 |
| G13A G35C | 0.05 |
| G13A G35U | 0.08 |
| G13A G42A | 0.05 |
| G13A G42C | 0.04 |
| G13A G42U | 0.02 |
| G13A G44A | 0.05 |
| G13A G44C | 0.08 |
| G13A G44U | 0.07 |
| G13A G45A | 0.03 |
| G13A G45C | 0.02 |
| G13A G45U | 0.02 |

| Variant | self-cleavage |
| --- | --- |
| G13A G47A | 0.04 |
| G13A G47C | 0.03 |
| G13A G47U | 0.03 |
| G13A G48A | 0.03 |
| G13A G48C | 0.03 |
| G13A G48U | 0.02 |
| G13A G49A | 0.03 |
| G13A G49C | 0.02 |
| G13A G49U | 0.02 |
| G13A G50A | 0.14 |
| G13A G50C | 0.06 |
| G13A G50U | 0.08 |
| G13A G51A | 0.05 |
| G13A G51C | 0.02 |
| G13A G51U | 0.04 |
| G13A G53A | 0.06 |
| G13A G53C | 0.03 |
| G13A G53U | 0.05 |
| G13A G54A | 0.07 |
| G13A G54C | 0.06 |
| G13A G54U | 0.2 |
| G13A U12A | 0.07 |
| G13A U12C | 0.04 |
| G13A U12G | 0.09 |

| Variant | self-cleavage |
| --- | --- |
| G13A U18A | 0.09 |
| G13A U18C | 0.1 |
| G13A U18G | 0.24 |
| G13A U24A | 0.05 |
| G13A U24C | 0.04 |
| G13A U24G | 0.01 |
| G13A U37A | 0.13 |
| G13A U37C | 0.12 |
| G13A U37G | 0.17 |
| G13A U43A | 0.05 |
| G13A U43C | 0.05 |
| G13A U43G | 0.04 |
| G13C | 0.03 |
| G13C G19A | 0.03 |
| G13C G19C | 0.03 |
| G13C G19U | 0.02 |
| G13C G22A | 0.03 |
| G13C G22C | 0.01 |
| G13C G22U | 0.02 |
| G13C G23A | 0.02 |
| G13C G23C | 0.01 |
| G13C G23U | 0.02 |
| G13C G30A | 0.01 |
| G13C G30C | 0.02 |

| Variant | self-cleavage |
| --- | --- |
| G13C G30U | 0.01 |
| G13C G34A | 0.04 |
| G13C G34C | 0.02 |
| G13C G34U | 0.03 |
| G13C G35A | 0.02 |
| G13C G35C | 0.02 |
| G13C G35U | 0.04 |
| G13C G42A | 0.03 |
| G13C G42C | 0.02 |
| G13C G42U | 0.01 |
| G13C G44A | 0.02 |
| G13C G44C | 0.03 |
| G13C G44U | 0.03 |
| G13C G45A | 0.02 |
| G13C G45C | 0.01 |
| G13C G45U | 0.01 |
| G13C G47A | 0.02 |
| G13C G47C | 0.01 |
| G13C G47U | 0.02 |
| G13C G48A | 0.01 |
| G13C G48C | 0.02 |
| G13C G48U | 0.01 |
| G13C G49A | 0.01 |
| G13C G49C | 0.01 |

| Variant | self-cleavage |
| --- | --- |
| G13C G49U | 0.01 |
| G13C G50A | 0.03 |
| G13C G50C | 0.02 |
| G13C G50U | 0.02 |
| G13C G51A | 0.02 |
| G13C G51C | 0.01 |
| G13C G51U | 0.02 |
| G13C G53A | 0.02 |
| G13C G53C | 0.01 |
| G13C G53U | 0.02 |
| G13C G54A | 0.03 |
| G13C G54C | 0.02 |
| G13C G54U | 0.04 |
| G13C U12A | 0.03 |
| G13C U12C | 0.03 |
| G13C U12G | 0.56 |
| G13C U18A | 0.03 |
| G13C U18C | 0.04 |
| G13C U18G | 0.05 |
| G13C U24A | 0.02 |
| G13C U24C | 0.03 |
| G13C U24G | 0.01 |
| G13C U37A | 0.02 |
| G13C U37C | 0.03 |

| Variant | self-cleavage |
| --- | --- |
| G13C U37G | 0.04 |
| G13C U43A | 0.03 |
| G13C U43C | 0.02 |
| G13C U43G | 0.03 |
| G13U | 0.03 |
| G13U G19A | 0.03 |
| G13U G19C | 0.01 |
| G13U G19U | 0.04 |
| G13U G22A | 0.03 |
| G13U G22C | 0.01 |
| G13U G22U | 0.02 |
| G13U G23A | 0.02 |
| G13U G23C | 0 |
| G13U G23U | 0.02 |
| G13U G30A | 0.01 |
| G13U G30C | 0.01 |
| G13U G30U | 0.01 |
| G13U G34A | 0.02 |
| G13U G34C | 0.03 |
| G13U G34U | 0.03 |
| G13U G35A | 0.03 |
| G13U G35C | 0.03 |
| G13U G35U | 0.03 |
